According to ChEMBL document CHEMBL1914395, “Design, synthesis, and biological evaluation of callophycin A and analogues as potential chemopreventive and anticancer agents” (Bioorg Med Chem, 2011):

How the values were obtained:
[1] = molecular target: NAD(P)H dehydrogenase [quinone] 1 (Mus musculus) (UniProt Q64669); experiment: Induction of quinone reductase 1 activity in mouse Hepa-1c1c7 cells at 50 uM by MTT assay relative to untreated control; assay type: cell-based
Method in brief: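 Hepa 1c1c7 murine hepatoma cells treated with compound at 50 μM. QR1 measured by NADPH-dependent, menadiol-mediated reduction of MTT to formazan. Protein measured by crystal violet staining of identical plates. Specific activity is nmol formazan per mg protein per min. Induction ratio is treated versus DMSO-treated control.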

[2] = molecular target: NAD(P)H dehydrogenase [quinone] 1 (Mus musculus) (UniProt Q64669); experiment: Induction of quinone reductase 1 activity in mouse Hepa-1c1c7 cells assessed as cell survival at 50 uM by MTT assay relative to control; assay type: cell-based
Aromatase = molecular target: T1, Aromatase (Homo sapiens, UniProt P11511); experiment: Inhibition of aromatase at 50 uM after 10 mins preincubation by plate reader relative to control
T1 sequence (P11511 whole entry): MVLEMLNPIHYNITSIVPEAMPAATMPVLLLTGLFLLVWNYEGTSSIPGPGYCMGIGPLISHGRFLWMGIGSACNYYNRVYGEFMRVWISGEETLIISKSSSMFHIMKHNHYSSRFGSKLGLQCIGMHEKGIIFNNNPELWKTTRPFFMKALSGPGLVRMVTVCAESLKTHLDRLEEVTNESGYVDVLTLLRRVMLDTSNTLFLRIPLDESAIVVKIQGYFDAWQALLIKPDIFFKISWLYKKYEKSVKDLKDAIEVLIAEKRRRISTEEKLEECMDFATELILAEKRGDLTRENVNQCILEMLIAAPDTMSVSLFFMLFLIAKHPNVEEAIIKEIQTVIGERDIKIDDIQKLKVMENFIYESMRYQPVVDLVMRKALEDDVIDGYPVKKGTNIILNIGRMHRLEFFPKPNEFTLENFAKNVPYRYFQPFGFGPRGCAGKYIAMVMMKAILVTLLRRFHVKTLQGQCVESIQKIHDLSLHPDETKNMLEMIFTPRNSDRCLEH
Method in brief: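 CYP19 enzyme. Compound pre-incubated 10 min with an NADPH-regenerating system (NADP+, glucose 6-phosphate, G6PDH, MgCl2, albumin) in 50 mM potassium phosphate pH 7.4. Enzyme and 0.4 μM dibenzylfluorescein substrate then added, 30 min at 37 °C. Quenched with 2 N NaOH and incubated a further 2 h at 37 °C. Fluorescence read at ex 485/em 530 nm. Compound tested at 50 μM.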

[3] = molecular target: T2, Nitric oxide synthase, inducible (Mus musculus) (UniProt P29477); experiment: Inhibition of iNOS-mediated nitric oxide production in LPS-stimulated mouse RAW 264.7 cells at 50 uM pretreated 15 mins before LPS challenge measured after 20 hrs relative to control; assay type: cell-based
T2 sequence (whole entry): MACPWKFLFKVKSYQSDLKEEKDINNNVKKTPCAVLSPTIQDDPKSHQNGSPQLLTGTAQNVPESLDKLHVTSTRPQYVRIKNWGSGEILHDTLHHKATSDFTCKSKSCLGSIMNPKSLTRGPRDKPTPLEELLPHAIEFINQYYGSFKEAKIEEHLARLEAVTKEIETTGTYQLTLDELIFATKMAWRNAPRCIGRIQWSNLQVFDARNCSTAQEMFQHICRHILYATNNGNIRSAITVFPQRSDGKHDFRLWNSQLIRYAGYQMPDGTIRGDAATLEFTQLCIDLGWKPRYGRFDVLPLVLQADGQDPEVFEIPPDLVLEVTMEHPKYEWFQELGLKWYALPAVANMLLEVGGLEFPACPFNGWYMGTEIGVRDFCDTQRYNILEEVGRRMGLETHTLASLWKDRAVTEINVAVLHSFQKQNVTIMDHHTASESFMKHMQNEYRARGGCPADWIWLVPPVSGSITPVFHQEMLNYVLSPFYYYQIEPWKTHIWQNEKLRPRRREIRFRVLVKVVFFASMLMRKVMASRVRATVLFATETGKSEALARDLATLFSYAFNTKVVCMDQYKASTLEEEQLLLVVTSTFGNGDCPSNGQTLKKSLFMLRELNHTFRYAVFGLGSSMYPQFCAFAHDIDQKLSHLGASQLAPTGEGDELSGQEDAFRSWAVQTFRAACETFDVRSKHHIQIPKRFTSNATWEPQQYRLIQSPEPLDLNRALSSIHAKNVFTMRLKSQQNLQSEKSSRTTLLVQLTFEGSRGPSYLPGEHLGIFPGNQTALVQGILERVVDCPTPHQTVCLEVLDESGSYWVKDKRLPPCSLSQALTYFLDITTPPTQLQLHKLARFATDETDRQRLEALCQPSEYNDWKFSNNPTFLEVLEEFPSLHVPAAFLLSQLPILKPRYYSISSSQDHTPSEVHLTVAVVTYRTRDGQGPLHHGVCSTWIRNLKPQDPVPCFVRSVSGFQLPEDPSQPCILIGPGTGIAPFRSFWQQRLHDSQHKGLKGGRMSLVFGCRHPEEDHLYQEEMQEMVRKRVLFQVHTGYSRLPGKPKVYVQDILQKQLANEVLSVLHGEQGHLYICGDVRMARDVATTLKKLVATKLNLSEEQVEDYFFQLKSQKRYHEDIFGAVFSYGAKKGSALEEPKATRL
Method in brief: (§1)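 RAW 264.7 cells cultured 24 h at 37°C, then given serially diluted compounds for 15 min before LPS (1 μg/mL) for 20 h. Nitrite in the medium measured with Griess reagent at 540 nm against a sodium nitrite standard curve. Cytotoxicity checked by SRB under the same conditions.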

[4] = molecular target: T2, Nitric oxide synthase, inducible (Mus musculus); experiment: Inhibition of iNOS-mediated nitric oxide production in LPS-stimulated mouse RAW 264.7 cells assessed as cell survival at 50 uM pretreated 15 mins before LPS challenge measured after 20 hrs relative to control; assay type: cell-based
Method in brief: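 RAW 264.7 cells were incubated at 37°C, 5% CO2 for 24 h. They were then exposed to compound for 15 min before LPS (1 μg/mL) was added for 20 h. Cytotoxicity was measured by SRB staining under the same conditions. Survival is expressed as % relative to vehicle-treated controls at 50 μM.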

HEK293 [5] = experiment: Inhibition of TNF-alpha-induced NFkappaB activation in human HEK293 cells at 50 uM after 6 hrs by luciferase assay relative to control; assay type: cell-based
Method in brief: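 Cells incubated 6 h with TNFα plus test compound, then luciferase activity measured. Results expressed as percent of TNFα-treated control. Screening concentration 50 μM.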

HEK293 [6] = experiment: Inhibition of TNF-alpha-induced NFkappaB activation in human HEK293 cells assessed as cell survival at 50 uM after 6 hrs by luciferase assay relative to control; assay type: cell-based
MCF7 = experiment: Antiproliferative activity against human MCF7 cells assessed as survival at 50 uM after 72 hrs by SRB assay relative to control; assay type: functional; settings: MCF7, 72 h, read-out: Survival
Method in brief: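 MCF7 cells (1 × 10^4 per well) were plated onto compound and kept at 37°C, 5% CO2 for 72 h. Cells were fixed in 10% TCA for 30 min and stained with 0.4% SRB in 1% acetic acid for 30 min. Bound dye was dissolved in 10 mM Tris (pH 10.0) and read at 515 nm. Survival is given as % of DMSO-treated controls, screened at 50 μM.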

[7] = molecular target: T3, Nitric oxide synthase, inducible (Mus musculus, UniProt P29477); experiment: Inhibition of iNOS-mediated nitric oxide production in LPS-stimulated mouse RAW 264.7 cells pretreated 15 mins before LPS challenge measured after 20 hrs relative to control; assay type: cell-based; method in brief: as §1
T3 sequence (P29477 whole entry): T2 sequence (whole entry)

NAD(P)H dehydrogenase [quinone] 1 (Mus musculus), sequence (Q64669 whole entry): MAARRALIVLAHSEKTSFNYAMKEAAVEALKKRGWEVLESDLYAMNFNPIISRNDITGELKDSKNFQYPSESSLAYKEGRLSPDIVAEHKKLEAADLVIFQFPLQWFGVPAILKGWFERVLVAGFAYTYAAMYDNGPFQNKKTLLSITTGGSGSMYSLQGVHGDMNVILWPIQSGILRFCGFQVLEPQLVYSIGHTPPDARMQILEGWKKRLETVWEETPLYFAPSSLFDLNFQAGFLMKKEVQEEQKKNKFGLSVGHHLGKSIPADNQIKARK

| SMILES | Ratio [1] | Survival [2] [%] | inhibition at 50 µM (Aromatase) [%] | inhibition [3] [%] | Survival [4] [%] | inhibition (HEK293 [5]) [%] | Survival (HEK293 [6]) [%] | viability at 50 µM (MCF7) [%] | IC50 [7] [µM] |
| --- | --- | --- | --- | --- | --- | --- | --- | --- | --- |
| C=CCOC(=O)N1Cc2[nH]c3ccccc3c2C[C@@H]1C(=O)O | 1.9 | 93.8 | 32.9 | -4 | 134 | 49.4 | 204 | 102 | – |
| C#CCN1Cc2[nH]c3ccccc3c2C[C@@H]1C(=O)O | 1.6 | 94.6 | 23.5 | 16.4 | 87.9 | -7.7 | 72.7 | 107 | – |
| O=C(O)[C@H]1Cc2c([nH]c3ccccc23)CN1CC1CC1 | 1.8 | 102 | 31.5 | – | 130 | 48.4 | 169 | 113 | – |
| O=C(O)[C@H]1Cc2c([nH]c3ccccc23)CN1 | 0.8 | 90.7 | 34.9 | 3.5 | 95.9 | – | 95.4 | – | – |
| COC(=O)[C@H]1Cc2c([nH]c3ccccc23)CN1Cc1ccc(OCc2ccccc2)cc1 | 1.4 | 85.4 | 27.3 | 75.9 | 86.8 | 40.5 | 91 | 96.7 | 29.4 |
| O=C(O)[C@H]1Cc2c([nH]c3ccccc23)CN1Cc1ccc(O)cc1 | 1.5 | 91.2 | 38.4 | 27.8 | 94.7 | 54.6 | 133 | 71.1 | – |
| COC(=O)[C@H]1Cc2c([nH]c3ccccc23)CN1Cc1ccc(O)cc1 | 1.8 | 98.6 | 38.7 | 63.7 | 87.3 | 33.5 | 122 | 100 | 37.5 |
| COC(=O)[C@H]1Cc2c([nH]c3ccccc23)CN1CC1CC1 | 1.8 | 81.8 | 37.9 | 5.6 | 124 | 29.9 | 254 | 102 | – |
| CS(=O)(=O)N1Cc2[nH]c3ccccc3c2C[C@H]1C(=O)O | 1.1 | 96.7 | 26.5 | 6.4 | 94.2 | 51.1 | 256 | – | – |
